ChEMBL document CHEMBL1250489, “Schiff bases of indoline-2,3-dione (isatin) derivatives and nalidixic acid carbohydrazide, synthesis, antitubercular activity and pharmacophoric model building” (2010)
Values after ≈ are worked out from the molar mass of the structure shown. Active and inactive are the calls of the source. No cut-off for these calls is given here.

Columns and labels:
[1] = system: Mycolicibacterium smegmatis; assay: Antitubercular activity against Mycobacterium smegmatis ATCC 35797 at 200 ug/ml after 48 hrs by agar dilution method; assay type: functional, organism-based
Summary of the method: (§1)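 Agar dilution MIC method. Compounds were dissolved in DMSO at 1 mg/ml and mixed into molten agar at 200 µg/ml. Active compounds were further diluted through 100, 50, 25, 12.5 and 6.25 down to 0.625 µg/ml. Plates had 3–4 mm agar depth. Inocula were overnight Mueller–Hinton broth cultures diluted 1:100 and radially streaked, then incubated 35 °C for 48 h. Isoniazid was the reference; drug-free and DMSO controls were included.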

Mycobacterium xenopi [2] = assay: Antitubercular activity against Mycobacterium xenopi ATCC 14470 after 48 hrs by agar dilution method; assay type: functional; conditions: ATCC 14470, 48 h; summary of the method: as §1
[3] = system: Mycolicibacterium smegmatis; assay: Antitubercular activity against Mycobacterium smegmatis ATCC 35797 after 48 hrs by agar dilution method; assay type: functional; conditions: ATCC 35797, 48 h
Summary of the method: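 MIC by agar dilution, NCCLS-like protocol. A 1 mg/ml DMSO stock is diluted in 10% molten agar to 200 µg/ml, then 100, 50, 25, 12.5, 6.25 down to 0.625 µg/ml. Plates are 3–4 mm deep. Overnight Mueller–Hinton cultures are diluted 1:100 and streaked radially. Incubation is 35 °C for 48 h. The control is DMSO in medium.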

Mycobacteroides chelonae [4] = assay: Antitubercular activity against Mycobacterium chelonae ATCC 35751 after 48 hrs by agar dilution method; assay type: functional; conditions: ATCC 35751, 48 h; summary of the method: as §1
[5] = system: Mycobacterium intracellulare; assay: Antitubercular activity against Mycobacterium intracellular ATCC 35743 after 48 hrs by agar dilution method; assay type: functional; conditions: ATCC 35743, 48 h; summary of the method: as §1
Mycobacteroides chelonae [6] = assay: Antitubercular activity against Mycobacterium chelonae ATCC 35751 at 200 ug/ml after 48 hrs by agar dilution method; assay type: functional, organism-based
Summary of the method: (§2)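 Agar dilution screen. Compounds are dissolved in DMSO at 1 mg/ml stock and mixed into 10% molten agar to 200 µg/ml. Plates are poured 3–4 mm deep. Overnight Mueller–Hinton broth cultures are diluted 1:100 and streaked radially. Plates are incubated at 35 °C for 48 h. Controls are strain with DMSO and medium only.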

Mycobacterium xenopi [7] = assay: Antitubercular activity against Mycobacterium xenopi ATCC 14470 at 200 ug/ml after 48 hrs by agar dilution method; assay type: functional, organism-based; summary of the method: as §2
[8] = system: Mycobacterium intracellulare; assay: Antitubercular activity against Mycobacterium intracellular ATCC 35743 at 200 ug/ml after 48 hrs by agar dilution method; assay type: functional, organism-based; summary of the method: as §2
Mycobacterium xenopi [9] = assay: Ratio of compound MIC to isoniazid MIC for Mycobacterium xenopi ATCC 14470; assay type: functional
[10] = system: Mycobacterium intracellulare; assay: Ratio of compound MIC to isoniazid MIC for Mycobacterium intracellular ATCC 35743; assay type: functional
Mycobacteroides chelonae [11] = assay: Ratio of compound MIC to isoniazid MIC for Mycobacterium chelonae ATCC 35751; assay type: functional
[12] = system: Mycolicibacterium smegmatis; assay: Ratio of compound MIC to isoniazid MIC for Mycobacterium smegmatis ATCC 35797; assay type: functional

| Structure (SMILES) | MIC [1] | MIC (Mycobacterium xenopi [2]) [µg/mL] | MIC [3] [µg/mL] | MIC [5] [µg/mL] | also measured |
| --- | --- | --- | --- | --- | --- |
| CCN(CC)CN1C(=O)/C(=N\NC(=O)c2cn(CC)c3nc(C)ccc3c2=O)c2ccccc21 | inactive |  |  |  |  |
| CCCN1C(=O)/C(=N\NC(=O)c2cn(CC)c3nc(C)ccc3c2=O)c2ccccc21 | inactive |  |  |  |  |
| C=CCN1C(=O)/C(=N\NC(=O)c2cn(CC)c3nc(C)ccc3c2=O)c2ccccc21 | inactive |  |  |  |  |
| CCN1C(=O)/C(=N\NC(=O)c2cn(CC)c3nc(C)ccc3c2=O)c2ccccc21 |  | 200 (≈ 496 µM) | 200 (≈ 496 µM) | 200 (≈ 496 µM) | MIC (Mycobacteroides chelonae [4]): 200 µg/mL (≈ 496 µM) |
| CCn1cc(C(=O)N/N=C2\C(=O)Nc3ccccc32)c(=O)c2ccc(C)nc21 |  |  | 100 (≈ 266 µM) |  | MIC (Mycobacteroides chelonae [6]): inactive; MIC (Mycobacterium xenopi [7]): inactive; MIC [8]: inactive |
| CCn1cc(C(=O)N/N=C2\C(=O)N(Cc3ccccc3)c3ccccc32)c(=O)c2ccc(C)nc21 |  | 0.625 (≈ 1.34 µM) | 0.625 (≈ 1.34 µM) | 0.625 (≈ 1.34 µM) | Ratio (Mycobacterium xenopi [9]): 20; MIC (Mycobacteroides chelonae [4]): 0.625 µg/mL (≈ 1.34 µM); Ratio [10]: 20; Ratio (Mycobacteroides chelonae [11]): 20; Ratio [12]: 20 |
| CCn1cc(C(=O)N/N=C2\C(=O)N(C)c3ccccc32)c(=O)c2ccc(C)nc21 |  |  | 200 (≈ 514 µM) | 200 (≈ 514 µM) | MIC (Mycobacteroides chelonae [6]): inactive; MIC (Mycobacterium xenopi [7]): inactive |
| CCn1cc(C(=O)N/N=C2\C(=O)Nc3ccc(Br)cc32)c(=O)c2ccc(C)nc21 |  |  | 200 (≈ 440 µM) |  | MIC (Mycobacteroides chelonae [6]): inactive; MIC (Mycobacterium xenopi [7]): inactive; MIC [8]: inactive |
| CCN(CC)CN1C(=O)/C(=N\NC(=O)c2cn(CC)c3nc(C)ccc3c2=O)c2cc(Br)ccc21 | inactive |  |  |  |  |
| CCN1C(=O)/C(=N\NC(=O)c2cn(CC)c3nc(C)ccc3c2=O)c2cc(Br)ccc21 |  | 100 (≈ 207 µM) | 100 (≈ 207 µM) | 100 (≈ 207 µM) | MIC (Mycobacteroides chelonae [6]): inactive |
| CCn1cc(C(=O)N/N=C2\C(=O)N(C)c3ccc(Br)cc32)c(=O)c2ccc(C)nc21 | inactive |  |  |  |  |
| NNC(=O)c1ccncc1 [ISONIAZID] |  | 12.5 (≈ 91.1 µM) | 12.5 (≈ 91.1 µM) | 12.5 (≈ 91.1 µM) | MIC (Mycobacteroides chelonae [4]): 12.5 µg/mL (≈ 91.1 µM) |
| CCn1cc(C(=O)N/N=C2\C(=O)N(Cc3ccccc3)c3ccc(Br)cc32)c(=O)c2ccc(C)nc21 |  | 50 (≈ 91.8 µM) | 50 (≈ 91.8 µM) | 50 (≈ 91.8 µM) | MIC (Mycobacteroides chelonae [4]): 50 µg/mL (≈ 91.8 µM) |
| CCCN1C(=O)/C(=N\NC(=O)c2cn(CC)c3nc(C)ccc3c2=O)c2cc(Br)ccc21 | inactive |  |  |  |  |
| CCn1cc(C(=O)N/N=C2\C(=O)N(CN3CCN(C)CC3)c3ccccc32)c(=O)c2ccc(C)nc21 | inactive |  |  |  |  |
| C=CCN1C(=O)/C(=N\NC(=O)c2cn(CC)c3nc(C)ccc3c2=O)c2cc(Br)ccc21 | inactive |  |  |  |  |
